Data from publication PMC4470787 (Clinical cancer research : an official journal of the …, 2015).
Entries after “also recorded” stand apart in the source; their conditions may differ.

Key:
[1] = system: mTOR-sensitive, inflammation-associated and miR-21 target gene sets; assay type: in vivo, human
Outline: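 Peripheral blood was sampled from 5 patients before (C1D0) and 24 h after (C1D1) the first oral everolimus dose. RNA was TRIzol-extracted, isopropanol-precipitated and 70% ethanol-washed, accepted at integrity number >7, and amplified/biotinylated via oligo(dT) reverse transcription and T7 transcription with biotin-UTP. It was hybridised to HumanHT-12 v4 bead chips and analysed by gene set enrichment analysis.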

[2] = system: pS6RP, p4EBP1 (Thr37/46), pAkt (Ser473); assay type: in vivo, human; details: 5 of 8 tested samples; 24 h after first dose; both 5 mg and 10 mg dose levels
[3] = system: mTOR targets (S6RP pS235-S236, S6RP pS240-S244, 4EBP1) and Akt; assay: Reverse phase protein array; assay type: in vivo, human
Outline: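 Peripheral blood proteins from 10 patients (3 on 5 mg/day, 7 on 10 mg/day everolimus) were lysed as for western blots, taken before (C1D0) and 24 h after (C1D1) the first dose. The reverse phase protein array probed mTOR pS2448, p70S6K pT389, S6RP pS235-S236 and pS240-S244, 4EBP1 pS65 and pT37-T46, and Akt pS473 and pT308. Phospho/total ratios were compared between days 0 and 1.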

[4] = system: relapsed/refractory acute lymphoblastic leukemia; assay: Phase I/II study: response and survival with everolimus plus HyperCVAD; assay type: in vivo, human
[5] = Everolimus whole blood pharmacokinetics; assay type: in vivo, human
Outline: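 Patients with relapsed/refractory ALL took oral everolimus (5 or 10 mg/day, continuous from Cycle 1 Day 0) with HyperCVAD. Whole blood was collected in EDTA tubes 1, 2, 5, 8 and 24 h post-dose on Days 1 and 15 of Cycles 1 and 2 and held at 4°C. Drug levels were measured by validated HPLC-MS/MS with sirolimus internal standard. Cmax, Tmax, t1/2, Ke, CL, AUC0-∞ and V came from non-compartmental analysis.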

[6] = system: patients with relapsed or refractory hematologic malignancies; details: phase I study at UT/MDACC; cited from earlier work
[7] = system: patients with relapsed/refractory acute lymphoblastic leukemia
[8] = 1 of 24 patients, everolimus with HyperCVAD
[9] = all 24 patients, everolimus with HyperCVAD
[10] = patients in first salvage, everolimus with HyperCVAD
[11] = patients in second salvage and beyond, everolimus with HyperCVAD

CO[C@H]1C[C@@H]2CC[C@@H](C)[C@@](O)(O2)C(=O)C(=O)N2CCCC[C@H]2C(=O)O[C@H]([C@H](C)C[C@@H]2CC[C@@H](OCCO)[C@H](OC)C2)CC(=O)[C@H](C)/C=C(\C)[C@@H](O)[C@@H](OC)C(=O)[C@H](C)C[C@H](C)/C=C/C=C/C=C/1C [everolimus]
expression of mTOR-sensitive genes induced by overexpression of Akt (GSEA) ([1]; 5 patients, C1D0 vs C1D1): significantly reduced | inflammation-associated genes (TNF, EGF, IL-6 induced) (GSEA) ([1]; 5 patients, C1D0 vs C1D1): similarly reduced | target genes of miR-21 (GSEA) ([1]; 5 patients, C1D0 vs C1D1): increased | patient samples with increased PTEN expression (microarray) ([1]; P=0.016): 4 of the 5 | samples with reduced phosphorylation of S6RP (western blot) [2]: 62% | phosphorylation of S6RP pS235-S236 (RPPA) ([3]; 10 patients, 1-sided paired t-test P=0.007): inhibited phosphorylation | phosphorylation of S6RP pS240-S244 (RPPA) ([3]; 10 patients, 1-sided paired t-test P=0.01): inhibited phosphorylation | phosphorylation of 4EBP1, Akt, or other proteins ([3]; 24 h after first dose): No significant decreases; also recorded: No statistically significant differences | phosphorylation of S6RP at pS235-S236 and pS240-S244 sites ([3]; everolimus 5 mg/day, RPPA and western blot): sufficiently blocked | degree of inhibition of proteins or phosphorylated forms, 5 mg/day vs 10 mg/day ([3]; including Akt targets cyclin D1, FOXO3A, PRAS40 and Mcl-1): did not differ | patients with elevation of PTEN levels by RPPA ([3]; of 10 patients with serial analysis): Five | CR without platelet recovery (CRp) [4, 8]: 4% | CR without recovery of counts (CRi) [4, 8]: 4% | partial response (PR) ([4]; 2 of 24 patients, everolimus with HyperCVAD): 8% | response in T-ALL patients ([4]; 5 of 10 heavily pretreated T-ALL patients, everolimus with HyperCVAD): 50% | response in B-ALL patients ([4]; 5 of 13 patients (all CR), everolimus with HyperCVAD): 39% | complete remission (CR) ([4]; 6 of 24 patients, everolimus with HyperCVAD): 25% | response (CR/CRp) in first salvage ([4]; 7 of 11 patients, everolimus with HyperCVAD): 64% | responses beyond second salvage ([4]; 10 patients, everolimus with HyperCVAD): no responses | median OS ([4]; B-ALL patients, everolimus with HyperCVAD): 23 weeks | median OS ([4]; T-ALL patients, everolimus with HyperCVAD): 23 weeks | overall response rate (CR+CRp+CRi) [4, 9]: 33% | response noted (including PR) [4, 9]: 41% | no detectable MRD at response (multiparametric flow cytometry) ([4]; among patients who achieved CR/CRp/CRi): 5 of the 8 | CRi in second salvage ([4]; everolimus with HyperCVAD): 1 of 3 | median EFS [4, 10]: 22 weeks | median OS [4, 10]: 29 weeks | median EFS [4, 11]: 7 weeks | median OS [4, 11]: 15 weeks | complete cytogenetic response ([4]; responders with abnormal cytogenetics at diagnosis): 3 patients | AUC and Cmax at steady state (C1D15 and C2D0) versus literature ([5]; 10-mg/day dose): higher than in previous published studies | trough levels of everolimus, association ([5]; in vivo): not associated with response or toxicity | AUC and Cmax between everolimus 5 mg/day and 10 mg/day ([5]; whole blood): dose-proportional | tolerability of single-agent everolimus [6]: well tolerated at a dose of 10 mg daily | Cardiac: Pericardial effusion, G1/2 ([7]; human, in vivo): 0 N (%) | Cardiac: Pericardial effusion, G3/4 ([7]; human, in vivo): 2 (8) N (%) | Cardiac: Tachycardia, G1/2 ([7]; human, in vivo): 3 (13) N (%) | Cardiac: Tachycardia, G3/4 ([7]; human, in vivo): 1 (4) N (%) | Constitutional: Fatigue, G1/2 ([7]; human, in vivo): 13 (54) N (%) | Constitutional: Fatigue, G3/4 ([7]; human, in vivo): 0 N (%) | Constitutional: Headache, G1/2 ([7]; human, in vivo): 6 (25) N (%) | Constitutional: Headache, G3/4 ([7]; human, in vivo): 4 (17) N (%) | Gastrointestinal: Diarrhea, G1/2 ([7]; human, in vivo): 8 (33) N (%) | Gastrointestinal: Diarrhea, G3/4 ([7]; human, in vivo): 2 (8) N (%) | Gastrointestinal: Nausea, G1/2 ([7]; human, in vivo): 9 (38) N (%) | Gastrointestinal: Nausea, G3/4 ([7]; human, in vivo): 0 N (%) | Infection (one or more), G1/2 ([7]; human, in vivo): 0 N (%) | Infection (one or more), G3/4 ([7]; human, in vivo): 23 (96) N (%) | Metabolic: ALT/AST, G1/2 ([7]; human, in vivo): 14 (58) N (%) | Metabolic: ALT/AST, G3/4 ([7]; human, in vivo): 7 (29) N (%) | Metabolic: Bilirubin, G1/2 ([7]; human, in vivo): 14 (58) N (%) | Metabolic: Bilirubin, G3/4 ([7]; human, in vivo): 2 (8) N (%) | Metabolic: Hyperglycemia, G1/2 ([7]; human, in vivo): 7 (29) N (%) | Metabolic: Hyperglycemia, G3/4 ([7]; human, in vivo): 12 (50) N (%) | Mucositis/stomatitis, G1/2 ([7]; human, in vivo): 10 (42) N (%) | Mucositis/stomatitis, G3/4 ([7]; human, in vivo): 3 (13) N (%) | Pulmonary: Dyspnea, G1/2 ([7]; human, in vivo): 1 (4) N (%) | Pulmonary: Dyspnea, G3/4 ([7]; human, in vivo): 1 (4) N (%) | Pulmonary: Pleural effusions, G1/2 ([7]; human, in vivo): 1 (10) N (%) | Pulmonary: Pleural effusions, G3/4 ([7]; human, in vivo): 2 (8) N (%) | Renal: Renal insufficiency, G1/2 ([7]; human, in vivo): 0 N (%) | Renal: Renal insufficiency, G3/4 ([7]; human, in vivo): 4 (17) N (%) | Renal: Urinary retention, G1/2 ([7]; human, in vivo): 1 (4) N (%) | Renal: Urinary retention, G3/4 ([7]; human, in vivo): 0 N (%) | incidence of grade 3/4 hyperglycemia ([7]; human, in vivo): 50% | myelosuppression and neutropenia ([7]; human, in vivo): occurred in all 24 patients | maximum tolerated dose (MTD) of everolimus ([7]; in combination with HyperCVAD, 3+3 design): 5 mg/day | DLT at dose level 0 ([7]; in vivo): no documented first or second cycle DLT | pneumonitis ([7]; in vivo): No documented cases
